Data taken from paper PMC7249612 (Biochemistry, 2016).

B1: LoxA protein: purified recombinant P. aeruginosa 15-lipoxygenase added to biofilm assays (protein, UniProt Q9I4G8 20-685, looked up)
Lipoxygenase LoxA: NDSIFFSPLKYLGAEQQRSIDASRSLLDNLIPPSLPQYDNLAGKLARRAVLTSKKLVYVWTENFGNVKGVPMARSVPLGELPNVDWLLKTAGVIVELIVNFVASLPASAAAQFERIATGLSGDLEAARQVHEALLEEAKNDPAAAGSLLLRFTELQTRVIAILTRVGLLVDDILKSASNLVTQRGQGDGLNRFRAVFGTLRLPEVADSFRDDEAFAYWRVAGPNPLLIRRVDALPANFPLGEEQFRRVMGADDSLLEAAASRRLYLLDYAELGKLAPSGAVDKLLTGTGFAYAPIALFALGKDRARLLPVAIQCGQDPATHPMFVRPAESESDLYWGWQMAKTVVQVAEENYHEMFVHLAQTHLVSEAFCLATQRTLAPSHPLHVLLAPHFEGTLFINEGAARILLPSAGFIDVMFAAPIQDTQATAGGNRLGFDFYRGMLPESLKARNVDDPLALPDYPYRDDGLLVWNAIRQWAADYVAVYYASDGDVTADVELAAWVGEVIGSGKVAGFRPITGRSQLVEVLTMVIFTASAQHAAVNFPQPSMMTYAPAICAMSAAPAPDSPSGKSEADWLKMMPPTLVALEKVNIYHLLGSVYHGRLGDYRQTGFPYAPVFSDRRVTASGGPLERFQARLKEVEATIRTRNQARRRPYEYLLPSRIPASTNI

Columns and labels:
LoxA [1] = assay: LoxA secondary product profile; assay type: biochemical, Pseudomonas aeruginosa; conditions: Kcat of LoxA with AA set to 1, unitless, 10 μM substrate
LoxA [2] = assay: LoxA substrate preference; assay type: biochemical, Pseudomonas aeruginosa; conditions: initial rate at 10 μM substrate, pH 7.0, relative to AA
Procedure, shortened: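 His6-tagged LoxA was expressed in E. coli BL21(DE3), purified on Ni-NTA, and dosed by iron content. About 7 nM enzyme started each reaction. Each fatty acid substrate was C18 HPLC-purified and used at 10 μM in 25 mM HEPES pH 7.0 without Triton X-100. Initial rate of conjugated diene formation was followed at 234 nm (ε 25000 M−1cm−1) and expressed relative to the AA rate.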

[3] = tested on: P. aeruginosa biofilm growth; assay: Abiotic microtiter biofilm assay; assay type: cell-based, Pseudomonas aeruginosa; conditions: 1 μg LoxA protein added to loxA mutant or wild-type bacteria
Procedure, shortened: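 Wild-type PAO1 and loxA::Tn strains were grown overnight in Luria broth at 37 °C with 225 rpm shaking. Cultures were diluted 1:30 in minimal essential medium in 96-well plates, with or without 1 μg recombinant LoxA protein. Plates were incubated 24 h at 37 °C without agitation. Medium was removed, biofilms were washed and stained with crystal violet, and growth was read as absorbance at 550 nm.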

[4] = tested on: P. aeruginosa biofilm growth on human airway epithelial cells; assay: Biotic biofilm assay on airway epithelial cells; assay type: cell-based, Pseudomonas aeruginosa; conditions: recombinant protein delivered to airway epithelial cells
Procedure, shortened: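 16HBE human bronchial epithelial cells were seeded at 7.4×10^4 per 6.5 mm transwell and polarized at air-liquid interface for 7 days. Cells were rinsed in MEM, and washed bacteria (wild-type PAO1 or loxA::Tn) were added at MOI 25–30. After 1 h, apical medium was replaced with MEM + 0.4% L-arginine for 5 h at 37 °C. Recombinant LoxA was added apically in MEM at increasing doses. Biofilms were released with 0.1% Triton X-100 and serially diluted for CFU/ml. Three experiments were run.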

| Molecule | Relative Kcat (LoxA [1]) | % AA Rate (10 μM) (LoxA [2]) | effect on abiotic biofilm growth [3] | effect on biotic biofilm growth of loxA transposon mutant [4] |
| --- | --- | --- | --- | --- |
| CCCCC/C=C\C/C=C\C/C=C\C/C=C\CCCC(=O)O [AA, arachidonic acid] | 1 | 100% | – | – |
| B1 | – | – | did not alter biofilm growth | This decrease could be complemented |
